Hits are enriched below; roughly 0.75% of the tested compounds scored in any of these assays.
MDM2 E3 inh = Mdm2 E3 ligase (human) inhibition; Q00987; cell-based MDM2 ubiquitination luciferase reporter, 2 h; 0 = plate control, 100 = twice control, blank-subtracted; signal enhancement, % at 5 µM; 0.11% of 210,000 active;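 active = signal enhancement of 30% or more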;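 also: luminescence tracks abundance of the self-degrading MDM2-luciferase fusion protein; higher signal means inhibition of MDM2 E3 ligase activity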
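system = mammalian cells stably expressing self-ubiquitinating, self-degrading MDM2 E3–luciferase fusion | quantity = 2000 cells per well seeded | incubation = 4 h cell settling then 2 h compound exposure, 37 °C | signal = SteadyLite luminescence, 15 min reagent step | benchmarks = plate control and blank wells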
Rad51 HR inh = blocks human Rad51 in homologous recombination. Q06609. hRad51 DNA strand exchange, fluorescence dequenching. inhibition, % at 10 µM. 0.085% of 200,000 active. AID 1385;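 active = inhibition above 40% at the single screening dose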;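 also: 0% = DMSO control wells and 100% = blanks with heterologous ssDNA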
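System: human Rad51 nucleoprotein filaments preassembled on unlabelled ssDNA. Reagent: labelled 47-mer dsDNA for strand exchange. Schedule: 30-min compound preincubation and 15-min exchange, both room temperature. Measured by: FRET fluorescence dequenching, excitation 485 nm, emission 520 nm. Read-out: Fluorescence-based percent inhibition, control- and blank-normalised. Benchmarks: plate controls and plate blanks.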
NCF1 inh = blocks human p47phox regulatory protein of NADPH oxidases. P14598. p47phox/p22phox peptide binding, fluorescence polarization, 2 h. inhibition, % at 24.7 µM. 0.53% of 220,000 active. AID 1274;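 active = inhibition above about 30%, limit read from the data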;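 also: 0% = p47phox with labelled peptide and 100% = labelled peptide alone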
Target sequence (P14598 whole entry, looked up): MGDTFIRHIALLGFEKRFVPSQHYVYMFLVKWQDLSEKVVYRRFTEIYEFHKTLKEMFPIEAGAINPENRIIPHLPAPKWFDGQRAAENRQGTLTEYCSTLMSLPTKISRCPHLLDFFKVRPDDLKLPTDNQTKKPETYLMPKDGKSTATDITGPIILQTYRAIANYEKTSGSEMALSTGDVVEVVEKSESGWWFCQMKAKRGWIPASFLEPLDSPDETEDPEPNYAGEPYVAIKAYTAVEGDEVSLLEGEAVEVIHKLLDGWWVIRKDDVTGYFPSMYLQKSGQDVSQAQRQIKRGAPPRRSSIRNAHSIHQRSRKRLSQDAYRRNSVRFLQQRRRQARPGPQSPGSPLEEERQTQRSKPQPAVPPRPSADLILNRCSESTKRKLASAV
TbHK1 inh = blocks Trypanosoma brucei hexokinase 1 activity; recombinant TbHK1, G6PDH-coupled NADH A340; inhibition, % at 10 µM; 0.11% of 220,000 active; AID 1430;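 active = inhibition of 50% or more in the single-dose primary screen; inactive = inhibition below 50%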
* hit, by the source's call.

Results for COc1ccc(NS(=O)(=O)c2cc(NC(=O)c3cccnc3Cl)ccc2N2CCCC2)cc1 ?
MDM2 E3 inh: -15; Rad51 HR inh: 2; NCF1 inh: active; TbHK1 inh: -14

Results for O=c1oc2c(O)c(O)cc3c(=O)oc4c(O)c(O)cc1c4c23 ?
NCF1 inh: -37; TbHK1 inh: 66*

How did CCCS(=O)(=O)N1CCCC(C(=O)N2CCN(C(=O)OCC)CC2)C1 (stereo not drawn) do in these assays?
MDM2 E3 inh: -13; Rad51 HR inh: 69*; NCF1 inh: -5; TbHK1 inh: 1

What do the screens show for `Cc1ccc2cc3c(N)c4c(C)ccc(C)c4nc3nc2c1`?
MDM2 E3 inh: -11; Rad51 HR inh: -176; NCF1 inh: 31*; TbHK1 inh: 5

How did NC(N)=N/N=C/c1ccc(OCc2ccc(Cl)cc2)cc1 do in these assays?
MDM2 E3 inh: -8; Rad51 HR inh: 10; NCF1 inh: 54*; TbHK1 inh: 10

What do the screens show for `Cc1cc2nc3c(nc2cc1C)C1(C(=O)O)CCC3(C)C1(C)C` (stereo not drawn)?
MDM2 E3 inh: -19; Rad51 HR inh: 40*; NCF1 inh: 6; TbHK1 inh: -12

What do the screens show for `COC(=O)c1ccccc1NC(=O)C1CC(c2ccc(F)cc2)=NO1` (stereo not drawn)?
Rad51 HR inh: 5; NCF1 inh: -1; TbHK1 inh: 2

Results for O=C(NNc1ccccc1[N+](=O)[O-])Nc1cccc(Cl)c1 ?
Rad51 HR inh: -2; NCF1 inh: -6; TbHK1 inh: -12

How did COc1ccc(-n2nc(C)c3sc(C)nc3c2=O)cc1 do in these assays?
MDM2 E3 inh: -12; Rad51 HR inh: -6; NCF1 inh: 0; TbHK1 inh: 2

Results for COc1ccc(OC)c(-n2c(=S)[nH]c3cc(C(=O)N(C)Cc4ccccc4)ccc3c2=O)c1 ?
MDM2 E3 inh: -11; Rad51 HR inh: 26; NCF1 inh: -4; TbHK1 inh: 1

What do the screens show for `N#CCC(=O)NNC(=S)Nc1ccccc1C(F)(F)F`?
MDM2 E3 inh: -16; Rad51 HR inh: 41*; NCF1 inh: -1; TbHK1 inh: -4

What do the screens show for `Cc1cc(/C=N/NC(=O)c2ccc(O)cc2)c(C)n1CC(C)C`?
MDM2 E3 inh: -5; Rad51 HR inh: 13; NCF1 inh: -18; TbHK1 inh: -40

What do the screens show for `CC(C)OP(=O)(OC(C)C)C(C)NC(=O)Cc1ccccc1` (stereo not drawn)?
MDM2 E3 inh: 0; Rad51 HR inh: -7; NCF1 inh: 7; TbHK1 inh: 1

What do the screens show for `CC1(C)Cc2c(sc(NC(=O)COc3cccc4ccccc34)c2C#N)C(C)(C)N1`?
MDM2 E3 inh: 8; Rad51 HR inh: 2; NCF1 inh: 51*; TbHK1 inh: -25

What do the screens show for `CCOc1ccc(-c2[nH]ncc2-c2ccc(OC)c(OC)c2)c(O)c1`?
MDM2 E3 inh: -34; Rad51 HR inh: -3; NCF1 inh: -15; TbHK1 inh: -7

What do the screens show for `N#CC1(C#N)COC23CCCCC2C1(C#N)C(=N)O3` (stereo not drawn)?
MDM2 E3 inh: -8; Rad51 HR inh: -12; NCF1 inh: 141*; TbHK1 inh: 4

What do the screens show for `COc1ccc(C2C(C(=O)c3ccccc3)=C(C)Nc3nc4ccccc4n32)cc1OC` (stereo not drawn)?
NCF1 inh: 34*; TbHK1 inh: -7

How did COc1cc(/C=C2\CC/C(=C\c3cc(OC)c(OC)c(OC)c3)C2=O)cc(OC)c1OC do in these assays?
MDM2 E3 inh: 4; Rad51 HR inh: -18; NCF1 inh: -6; TbHK1 inh: -4

Results for CCn1c(SCC(=O)c2ccc(O)c(O)c2)nnc1-c1ccccc1OC ?
MDM2 E3 inh: -11; Rad51 HR inh: 17; NCF1 inh: 70*; TbHK1 inh: 47

How did Nc1cc(C(=O)O)c(N)c2c1C(=O)c1ccccc1C2=O do in these assays?
Rad51 HR inh: -22; NCF1 inh: active; TbHK1 inh: 0

How did Cc1ccc(C)c(N(C(=O)Cn2nnc(-c3cccs3)n2)C(C(=O)NC2CCCC2)c2ccncc2)c1 (stereo not drawn) do in these assays?
MDM2 E3 inh: -16; Rad51 HR inh: 8; NCF1 inh: 0; TbHK1 inh: -9

How did CC(=O)Nc1ccc(S(=O)(=O)NCC(=O)OCc2ccccc2)cc1 do in these assays?
MDM2 E3 inh: -5; Rad51 HR inh: 6; NCF1 inh: -11; TbHK1 inh: 9

Results for COc1ccc(C)cc1NC(=O)C(OC(=O)CNC(=O)c1cc(C)cc(C)c1)c1ccccc1 (stereo not drawn) ?
MDM2 E3 inh: 67*; Rad51 HR inh: -11; NCF1 inh: -7; TbHK1 inh: -1

What do the screens show for `c1ccc(COc2ccccc2CNC23CC4CC(CC(C4)C2)C3)cc1`?
MDM2 E3 inh: -3; Rad51 HR inh: -31; NCF1 inh: -11; TbHK1 inh: 14

Source: PubChem BioAssay (several laboratories)
